“And” between values parts separate entries of the source, which are not always exact repeats. Equal entries are not always repeated. Where two headings read alike, the source gives them in different places. No end group written: not given here.
B1: CCL19: chemokine, positive control for mDC migration (protein, UniProt Q99731 22-98, looked up)
C-C motif chemokine 19: GTNDAEDCCLSVTQKPIPGYIVRNFHYLLIKDGCRVPAVVFTTLRGRQLCAPPDQPWVERIIQRLQRTSAKMKRRSS

What was measured:
[1] = test system: HEK293 cells expressing human CCR6; experiment: Chemotaxis assay, HEK293 cells expressing human CCR6; format: cell-based; conditions: HEK293 cells overexpressing human CCR6, 5 h
Summary of the method: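 48-well chemotaxis chamber, 5 h. Cells at 5×10^5 per mL in RPMI 1640 with 1% BSA, which also served as diluent and no-peptide control. CCL20 positive control. Migrated cells counted in three random ×400 fields per well, triplicate wells, as mean per field. MI = count at optimal concentration / control count. One-tailed Student's t-test. Representative of at least three experiments.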

[2] = test system: immature DC (iDC), bone marrow-derived, 6 days in GM-CSF; experiment: Chemotaxis assay, iDC cultured in GM-CSF for 6 days; format: cell-based, mouse; conditions: 1.5 h
Antimicrobial activity = format: cell-based; conditions: data not shown
human CD4^+ T cells = experiment: Chemotaxis assay, human CD4+ T cells; format: cell-based; conditions: for optimal concentration for chemotaxis / migratory index (MI): 4 h; for migratory index (MI): at optimal concentration
Summary of the method: (§1)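 In 48-well chemotaxis chambers, cells migrated for 4 h. Human CD4+ cells came from Ficoll–Paque mononuclear cells of donor blood or bone marrow, with CCL20 as positive control. Mouse cells were splenic CD4+ from magnetic positive selection, CD4/CD3-stained, with CXCL12a as control. Cells were at 5×10^5/mL in RPMI 1640/1% BSA, the medium also used to dilute peptides. Three ×400 fields were counted per triplicate well. MI = migrated cells at optimal concentration / peptide-free control. One-tailed t-test.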

mature DC (mDC) = experiment: Chemotaxis assay, LPS-matured DC; format: cell-based, mouse; conditions: DC matured 24 h with 100 ng/mL E. coli LPS; 1.5 h
Summary of the method: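 Mouse tibia/femur marrow at 3.75×10^5 cells/mL with GM-CSF supernatant (5%, 500 U/mL), refed day 3. Day 6 cultures then had LPS for 24 h. Phenotyped by flow for CD11c/MHC II, CD86, CD54, Gr1 and B220. 48-well chamber, 1.5 h, RPMI/1% BSA, cells at 5×10^5 per mL. CCL19 positive control. Three ×400 fields per well, triplicate wells, SD over nine counts, one-tailed t-test.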

mouse CD4^+ T cells = experiment: Chemotaxis assay, mouse CD4+ T cells; format: cell-based; conditions: 4 h
Summary of the method: as §1

neutrophils = experiment: Chemotaxis assay, peritoneal neutrophils; format: cell-based, mouse; conditions: at least 90% pure, positive control at 45 ng/mL
Summary of the method: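 Mouse peritoneal neutrophils, identified by morphology and at least 90% pure. Tested in 48-well chemotaxis chambers with N-formylmethionyl leucyl phenylalanine as positive control and RPMI 1640/1% BSA as medium and no-peptide control. Cells at 5×10^5 per mL. Migrated cells counted in three random ×400 fields per well in triplicate wells. Reported as mean per field. One-tailed Student's t-test.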

[3] = test system: immature DC (iDC), bone marrow-derived, 7 days in GM-CSF; experiment: Chemotaxis assay, iDC cultured in GM-CSF for 7 days; format: cell-based, mouse
Summary of the method: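 Mouse tibia/femur marrow cells were seeded at 3.75×10^5/mL in complete medium with 5% (500 U/mL) GM-CSF supernatant, refed on day 3. Loosely adherent cells were harvested on day 6 or day 7. Migration ran 1.5 h in 48-well chambers, cells at 5×10^5/mL in RPMI 1640/1% BSA, with CCL20 as positive control. Three ×400 fields were counted per triplicate well. MI = migrated cells at optimal peptide / control medium. One-tailed t-test, p<0.05.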

CD4 T cells = experiment: Chemotaxis of CD4 T cells; format: cell-based; conditions: species of cells not stated
Summary of the method: as §1

[4] = cited from earlier work
[5] = d6iDC, p<0.05 vs control medium
[6] = d7iDC, at peak peptide concentration, 1.5 h

| Molecule | chemoattraction of CCR6-expressing cells (result in words) [1] | optimal concentration for chemotaxis (human CD4^+ T cells) [ng/mL] | migratory index (MI) (human CD4^+ T cells) | migration of mDC (result in words) (mature DC (mDC)) | optimal / only significant concentration for chemotaxis (mouse CD4^+ T cells) [ng/mL] | also measured |
| --- | --- | --- | --- | --- | --- | --- |
| EPVSCIRNGGICQYRCIGLRHKIGTCGSPFKCCK (also: bicyclic or more (positions not given here)) [Defb8] | neither Defr1 nor the six cysteine allele Defb8, can chemoattract these cells |  |  |  |  | migration of iDC (result in words) ([2]; iDC, days of culture not stated (Fig. 4A)): can chemoattract iDC; antimicrobial activity (result in words) (Antimicrobial activity): much reduced antimicrobial activity compared with Defr1 |
| DPVTYIRNGGIAQYRAIGLRHKIGTAGSPFKCAK (disulfide (positions not given here)) [Defr1-1c^V] | unable to chemoattract these cells | 100 | 5.5 | Neither peptide could induce migration | 100 | migration of iDC (result in words) [2, 5]: Neither peptide could induce migration |
| CCL20: recognised chemokine ligand for the CCR6 receptor, positive control [reference compound] | can chemoattract these cells |  |  |  |  |  |
| N-formylmethionyl leucyl phenyalanine |  |  |  |  |  | migration of neutrophils (result in words) (neutrophils): significant migration |
| DPVTYIRNGGICQYRCIGLRHKIGTCGSPFKCCK (disulfide (positions not given here)) [Defr1] | neither Defr1 nor the six cysteine allele Defb8, can chemoattract these cells | 10 | 8 and 9 | do not show significant migration | 10 | peptide concentration giving peak migration ([3]; d7iDC, 1.5 h): 1 ng/mL; migratory index (MI) [3, 6]: ~3.5; migratory index (MI) ([3]; d7iDC, peptide at 0.1 ng/mL, p<0.05): 2.5; activity relative to Defr1 Y5C and Defr1-1c^V (peak concentration) (human CD4^+ T cells): tenfold more active; peptide concentration giving peak migration ([2]; d6iDC): 10 ng/mL; chemoattraction of CD4 T cells (result in words) (CD4 T cells): attracting CD4 T cells; migratory index (MI) (mouse CD4^+ T cells; at optimal concentration): 2.5; antimicrobial activity (result in words) [4]: potent antimicrobial activity |
| DPVTCIRNGGICQYRCIGLRHKIGTCGSPFKCCK (also: bicyclic or more (positions not given here)) [Defr1-Y5C] | unable to chemoattract these cells | 100 | 5.5 | Neither peptide could induce migration | 100 | migration of iDC (result in words) [2, 5]: Neither peptide could induce migration; antimicrobial activity (result in words) [4]: poor antimicrobial activity |
| ELDHCHTNGGYCVRAICPPSARRPGSCFPEKNPCCKYMK (also: bicyclic or more (positions not given here)) [Defb2] |  |  |  | do not show significant migration |  | migration of d7iDC (result in words) ([3]; all concentrations tested, p<0.05 vs control): statistically significant migration; migratory index (MI) [3, 6]: 3.0; chemoattraction of CD4 T cells (result in words) (CD4 T cells): attracting CD4 T cells |
| B1 |  |  |  | statistically significant migration |  |  |
